Source: ChEMBL document CHEMBL1135411, “Design and synthesis of a novel series of 1,2-disubstituted cyclopentanes as small, potent potentiators of 2-amino-3-(3-hydroxy-5-methyl-isoxazol-4-yl)propanoic acid (AMPA) receptors” (J Med Chem, 2002)

What was measured:
[1] = target: T1, Glutamate receptor 4 (Homo sapiens, UniProt P48058); test: Potentiation of responses mediated by 100 uM L-glutamate in transfected HEK293 cells expressing human homomeric iGluR4 flip receptors.; format: functional, cell-based
Summary of the method: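 Calcium influx was measured in confluent HEK293 cells stably expressing human homomeric iGluR4 flip, loaded 60 min with 20 µM Fluo3-AM in HEPES buffer (pH 7.1-7.3, 5 mM Ca2+). Compound at several concentrations preceded 100 µM glutamate by 5 min. Fluorescence was read before and 3 min after glutamate. Responses were scaled to 100 µM cyclothiazide, and EC50 was taken as the mean of at least three experiments.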

[2] = target: T1, Glutamate receptor 4; test: % potentiation of responses mediated by 100 uM L-glutamate in human transfected HEK293 cells expressing homomeric iGluR4 flip receptors at a dose of 3 uM.; format: functional, cell-based
Summary of the method: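 HEK293 cells stably expressing human iGluR4 flip, as confluent monolayers, loaded 60 min with 20 µM Fluo3-AM in HEPES-buffered saline (5 mM CaCl2, pH 7.1-7.3), then washed. Compound was added 5 min before 100 µM glutamate. Fluorescence was read just before glutamate and 3 min after. Potentiation at 3 µM, the highest dose tested, was expressed relative to 100 µM cyclothiazide (n = 1).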

T1 sequence (P48058 whole entry): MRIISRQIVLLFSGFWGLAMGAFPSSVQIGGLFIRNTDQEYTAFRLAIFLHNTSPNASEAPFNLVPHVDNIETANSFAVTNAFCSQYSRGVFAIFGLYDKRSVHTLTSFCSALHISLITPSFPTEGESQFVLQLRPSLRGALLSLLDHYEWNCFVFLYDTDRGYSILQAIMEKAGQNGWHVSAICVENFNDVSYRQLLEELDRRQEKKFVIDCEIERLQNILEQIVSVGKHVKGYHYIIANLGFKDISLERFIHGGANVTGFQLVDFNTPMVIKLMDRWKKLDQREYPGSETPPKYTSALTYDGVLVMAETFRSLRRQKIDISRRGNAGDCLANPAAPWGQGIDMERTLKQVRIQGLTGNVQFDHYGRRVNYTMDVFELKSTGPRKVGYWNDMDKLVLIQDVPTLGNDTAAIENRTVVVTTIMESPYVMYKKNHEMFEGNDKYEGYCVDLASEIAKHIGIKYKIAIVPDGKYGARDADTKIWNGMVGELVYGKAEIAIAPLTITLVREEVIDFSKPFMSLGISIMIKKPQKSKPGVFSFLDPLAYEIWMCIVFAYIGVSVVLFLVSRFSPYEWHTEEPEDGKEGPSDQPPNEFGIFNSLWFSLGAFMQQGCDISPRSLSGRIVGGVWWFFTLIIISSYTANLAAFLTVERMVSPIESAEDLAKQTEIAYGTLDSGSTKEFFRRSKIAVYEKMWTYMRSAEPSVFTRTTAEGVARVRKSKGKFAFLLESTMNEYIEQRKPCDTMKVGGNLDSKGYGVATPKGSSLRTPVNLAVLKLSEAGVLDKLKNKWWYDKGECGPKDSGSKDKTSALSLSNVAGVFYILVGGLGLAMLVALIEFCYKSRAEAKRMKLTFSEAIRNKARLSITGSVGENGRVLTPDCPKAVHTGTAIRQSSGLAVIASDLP

Row | SMILES | EC50 [1] | Potentiation [2]
1 | CC(C)S(=O)(=O)N[C@H]1CCC[C@@H]1c1ccc(I)cc1 | 32.8 nM | 
2 | CC(C)S(=O)(=O)N[C@H]1CCC[C@H]1c1ccc(I)cc1 |  | 34%
3 | CC(C)S(=O)(=O)N[C@H]1CCC[C@H]1c1ccccc1 |  | 2%
4 | CC(C)S(=O)(=O)N[C@H]1CCC[C@@H]1c1ccccc1 (racemic) |  | 70%
5 | CC(C)S(=O)(=O)N[C@H]1CCC[C@@H]1c1ccc(Br)cc1 | 82.1 nM | 
6 | CC(C)S(=O)(=O)N[C@@H]1CCC[C@@H]1c1cccc(F)c1 (racemic) | 621 nM | 
7 | CC(C)S(=O)(=O)N[C@@H]1CCC[C@H]1c1ccc(I)cc1 |  | 12%
8 | Cc1ccc([C@H]2CCC[C@H]2NS(=O)(=O)C(C)C)cc1 (racemic) | 434 nM | 
9 | CC(CNS(=O)(=O)C(C)C)c1ccccc1 (racemic) |  | 0%
10 | CC(C)S(=O)(=O)N[C@@H]1CCC[C@@H]1c1ccc(Br)cc1 (racemic) | 147 nM | 
11 | CC(C)S(=O)(=O)N[C@@H]1CCC[C@@H]1c1ccccc1 | 1740 nM | 
12 | CC(C)S(=O)(=O)N[C@@H]1CCC[C@@H]1c1cc(F)cc(F)c1 (racemic) | 281 nM | 
13 | CC(C)S(=O)(=O)N[C@@H]1CCC[C@@H]1c1ccc(Br)cc1 | 68 nM | 
14 | CC(C)S(=O)(=O)N[C@H]1CCC[C@H]1c1cc(F)cc(F)c1 |  | 5%
15 | CC(C)S(=O)(=O)N[C@H]1CCC[C@@H]1c1ccccc1 | 551 nM | 
16 | CC(C)S(=O)(=O)N[C@H]1CCC[C@H]1c1ccc(C#N)cc1 |  | 17%

Row | SMILES | EC50 [1] | Potentiation [2]
17 | CC(CNS(=O)(=O)C(C)C)c1ccc(Br)cc1 (racemic) |  | 26%
18 | CC(C)S(=O)(=O)N[C@H]1CCC[C@H]1c1ccc(Br)cc1 |  | 27%
19 | CC(C)S(=O)(=O)N[C@@H]1CCC[C@@H]1c1ccc(I)cc1 | 22.6 nM | 
20 | CC(C)S(=O)(=O)N[C@@H]1CCC[C@@H]1c1ccc(Cl)cc1 (racemic) | 247 nM | 
21 | CC(C)S(=O)(=O)N[C@H]1CCC[C@@H]1c1ccc(Br)cc1 (racemic) | 130 nM | 
22 | CC(C)S(=O)(=O)N[C@@H]1CCC[C@@H]1c1cc(F)cc(F)c1 | 118 nM | 
23 | CC(C)S(=O)(=O)N[C@@H]1CCC[C@@H]1c1ccc(C#N)cc1 | 403 nM | 
24 | CC(C)S(=O)(=O)N[C@H]1CCC[C@@H]1c1ccc(I)cc1 (racemic) | 93.1 nM | 
25 | CC(C)S(=O)(=O)N[C@@H]1CCC[C@@H]1c1ccc(F)cc1 (racemic) |  | 57%
26 | CC(C)S(=O)(=O)N[C@@H]1CCC[C@@H]1c1ccccc1 (racemic) |  | 48%
27 | CC(C)S(=O)(=O)N[C@@H]1CCC[C@H]1c1ccc(Br)cc1 |  | 2%
28 | CC(C)S(=O)(=O)N[C@@H]1CCC[C@H]1c1ccccc1 |  | 6%
29 | CC(C)S(=O)(=O)N[C@@H]1CCC[C@@H]1c1ccc(I)cc1 (racemic) | 45.8 nM | 
30 | CC(C)S(=O)(=O)N[C@@H]1CCC[C@@H]1c1ccc([N+](=O)[O-])cc1 (racemic) | 190 nM | 
31 | CC(C)S(=O)(=O)N[C@@H]1CCC[C@@H]1c1ccc(F)c(F)c1 (racemic) | 1100 nM | 
